According to ChEMBL document CHEMBL5647689, “Functional role and therapeutic potential of the pim-1 kinase in colon carcinoma” (Neoplasia, 2013):
Active and inactive are the calls of the source. The rule behind the calls is not given here.

Key:
[1] = system: HCT-116; test: Antiproliferative activity against siRNA-mediated Pim-1 knockout human HCT-116 cells assessed as reduction in cell viability measured after 72 hrs; format: functional, cell-based; settings: dose 0.066-66 µM
Outline: (§1)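 HCT-116 (1 x 10^3/well) or LS174T (3 x 10^3/well) cells were grown in IMDM/10% FCS at 37°C, 5% CO2. The medium was replaced with IMDM/10% FCS containing the inhibitor at the indicated concentrations, and cells were kept 72 h at 37°C. Inhibitor stock was 20 mg/ml in DMSO, diluted in PBS or medium.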

[2] = system: LS174T; test: Antiproliferative activity against siRNA-mediated Pim-1 knockout human LS174T cells assessed as reduction in cell viability measured after 72 hrs; format: functional, cell-based; settings: dose 0.13-130 µM; outline: as §1
[3] = system: HCT-116; test: Induction of apoptosis in siRNA-mediated Pim-1 knockout human HCT-116 cells assessed as increase in caspase 3/7 activity at 0.7 uM incubated for 72 hrs by Caspase-Glo 3/7 reagent based microplate reader analysis; format: functional, cell-based
Outline: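 HCT-116 cells (1 x 10^3/well) were exposed to the inhibitor in IMDM/10% FCS for 72 h at 37°C. Caspase-3/7 was read by Caspase-Glo 3/7: substrate diluted 1:5 in serum-free medium, 1 h at room temperature in the dark, then luminescence. A WST-1 assay run in parallel on the same plate normalized for cell density.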

[4] = system: HCT-116; test: Downregulation of pim-1 levels in human HCT-116 cells at 2 uM incubated for 24 hrs by Western blotting analysis; format: functional, cell-based
Outline: (§2)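 HCT-116 lysates were made on ice in PBS with 1 mM EDTA, 1% NP-40, protease and phosphatase inhibitors, then sonicated and cleared by centrifugation. Protein was measured by DC assay. 40 µg ran on 10% SDS-PAGE and went onto PVDF (0.45 µm). Blocking used 5% milk/TBST; primary antibodies ran overnight at 4°C, then HRP secondaries for 1 h. Detection was ECL with densitometric quantitation of scanned bands.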

[5] = system: HCT-116; test: Downregulation of p-STAT3 levels at serine 727 residue in human HCT-116 cells at 2 uM incubated for 24 hrs by Western blotting analysis; format: functional, cell-based; outline: as §2
[6] = system: HCT-116; test: Downregulation of p-p21 levels in human HCT-116 cells at 2 uM incubated for 24 hrs by Western blotting analysis; format: functional, cell-based; outline: as §2
[7] = system: HCT-116; test: Downregulation of c-Myc levels in human HCT-116 cells at 2 uM incubated for 24 hrs by Western blotting analysis; format: functional, cell-based; outline: as §2
[8] = system: HCT-116; test: Downregulation of E-cadherin levels in human HCT-116 cells at 2 uM incubated for 24 hrs by Western blotting analysis; format: functional, cell-based; outline: as §2
[9] = system: HCT-116; test: Synergistic antitumor activity against human HCT-116 cells xenografted in athymic nude mouse assessed as tumor growth inhibition at 70 mg/kg, ip administered on day 3 to 4 measured after 14 days; format: functional; settings: HCT-116, 336 h, time 14 day, read-out: TGI
[10] = system: HCT-116; test: Synergistic antitumor activity against PEI complexed siRNA-mediated Pim-1 knockout human HCT-116 cells xenografted in athymic nude mouse assessed as tumor growth inhibition at 70 mg/kg, ip administered on day 3 to 4 measured after 14 days; format: functional; settings: HCT-116, 336 h, time 14 day, read-out: TGI
[11] = system: HCT-116; test: Synergistic antitumor activity against PEI complexed siRNA-mediated luciferase knockout human HCT-116 cells xenografted in athymic nude mouse assessed as tumor growth inhibition at 70 mg/kg, ip administered on day 3 to 4 measured after 14 days; format: functional; settings: HCT-116, 336 h, time 14 day, read-out: TGI
[12] = Toxicity in athymic nude mouse xenografted with human HCT-116 cells assessed as change in body weight at 70 mg/kg, ip administered twice a week measured after 14 days; format: organism-based; settings: in vivo, 336 h, time 14 day
[13] = Toxicity in athymic nude mouse xenografted with human HCT-116 cells assessed as change in body weight at 40 mg/kg, ip administered twice a week measured after 14 days; format: organism-based; settings: in vivo, 336 h, time 14 day
[14] = Toxicity in athymic nude mouse xenografted with human HCT-116 cells assessed as behavioural changes in at 70 mg/kg, ip administered twice a week measured after 14 days; format: organism-based; settings: in vivo, 336 h, time 14 day
[15] = Toxicity in athymic nude mouse xenografted with human HCT-116 cells assessed as behavioural changes in at 40 mg/kg, ip administered twice a week measured after 14 days; format: organism-based; settings: in vivo, 336 h, time 14 day
[16] = system: HCT-116; test: Synergistic antitumor activity against PEI complexed siRNA treated human HCT-116 cells xenografted in athymic nude mouse assessed as tumor growth inhibition at 40 mg/kg, ip administered on day 3 to 4 measured after 14 days; format: functional; settings: HCT-116, 336 h, time 14 day, read-out: TGI
[17] = system: HCT-116; test: Synergistic antitumor activity against PEI complexed siRNA-mediated Pim-1 knockout human HCT-116 cells xenografted in athymic nude mouse assessed as tumor growth inhibition at 40 mg/kg, ip administered on day 3 to 4 measured after 14 days; format: functional; settings: HCT-116, 336 h, time 14 day, read-out: TGI
[18] = system: HCT-116; test: Antitumor activity against PEI complexed siRNA-mediated Pim-1 knockout human HCT-116 cells xenografted in athymic nude mouse assessed as increase in pim-1 levels in tumor at 40 to 70 mg/kg, ip administered on day 3 to 4 measured after 14 days by immunohistochemical staining based analysis; format: functional, organism-based; settings: dose 40-70 mg/kg, time 14.0 day
Outline: (§3)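 Nude mice (Foxn1nu, 6–8 weeks) carried s.c. HCT-116 flank tumours (1.5 x 10^6 cells) and were randomized at 40–50 mm3, n = 12 tumours/group. PEI F25-LMW-complexed siRNA (Pim-1 or control) was given at 10 µg i.p. every 2–3 days; 70 or 40 mg/kg in PBS was given i.p. every 3–4 days. Paraffin tumour sections were stained for Pim-1 and ranked 0–4.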

[19] = system: HCT-116; test: Antitumor activity against PEI complexed siRNA-mediated luciferase knockout human HCT-116 cells xenografted in athymic nude mouse assessed as increase in pim-1 levels in tumor at 40 to 70 mg/kg, ip administered on day 3 to 4 measured after 14 days by immunohistochemical staining based analysis; format: functional, organism-based; settings: dose 40-70 mg/kg, time 14.0 day; outline: as §3
[20] = system: HCT-116; test: Antiproliferative activity against siRNA-mediated Pim-1 knockout human HCT-116 cells assessed as increase in pim-1 mRNA levels measured after 24 hrs by q-PCR analysis; format: functional, cell-based; settings: dose 1-3 µM
Outline: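 HCT-116 cells seeded at 3.5 x 10^5 per six-well well under standard conditions, then exposed 24 h at 37°C to 1 or 3 µM in IMDM/10% FCS. Total RNA was extracted by phenol/chloroform, and Pim-1 mRNA was measured by SYBR Green qPCR run in parallel with actin. Levels were expressed as 2^CP(target)/2^CP(actin).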

[21] = system: HCT-116; test: Induction of apoptosis in human HCT-116 cells assessed as fold increase in caspase 3/7 activity incubated for 72 hrs by Caspase-Glo 3/7 reagent based microplate reader analysis; format: functional
[22] = system: HCT-116; test: Induction of apoptosis in siRNA-mediated Pim-1 knockout human HCT-116 cells assessed as fold increase in caspase 3/7 activity incubated for 72 hrs by Caspase-Glo 3/7 reagent based microplate reader analysis; format: functional
Outline: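 HCT-116 cells, 5 x 10^2 per well, transfected with 20 nM siPim-1 […], held 72 h at 37°C. Caspase substrate diluted 1:5 in serum-free medium added for 1 h at room temperature in the dark; luminescence read. Signal normalized to a parallel WST-1 assay on the same plate. Means ± SEM.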

[23] = Downregulation of miR-15b expression in human HCT-116 cells at 3 uM incubated for 24 hrs by […] analysis; format: functional
[24] = system: HCT-116; test: Induction of miR-15b mediated pim-1 expression in human HCT-116 cells assessed as increase in luciferase activity at 3 uM incubated for 72 hrs by luminometer analysis; format: functional, cell-based
Outline: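 HCT-116 cells (3 x 10^4 per 24-well well) co-transfected via PEI F25-LMW with 125 ng pGL3 luciferase reporter carrying Pim-1 3′UTR, intact or miR-15b-seed-mutated. After 48 h, 1 or 3 µM in IMDM/10% FCS was added for 24 h at 37°C. Lysate was mixed with luciferase substrate and read on a luminometer.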

[25] = system: HCT-116; test: cells; settings: Homo sapiens, HCT-116, 72 h
[26] = system: HCT-116; test: cells; settings: Homo sapiens, HCT-116, 72 h; remark: listed apart in the source

Cn1c2c(c3ccc(Cl)c(Cl)c31)C(C#N)C1(CCNCC1)NC2=O (stereo unspecified)
Activity [1]: Dose-Dependent Effect | Activity [2]: Dose-Dependent Effect | Activity [3]: Active | Activity [4]: Active | Activity [5]: Active | Activity [6]: Active | Activity [7]: Active | Activity [8]: Active

O=c1[nH]cc(F)c(=O)[nH]1 [FLUOROURACIL]
inhibition in vivo at 70 mg/kg [9]: ~40% | inhibition in vivo at 70 mg/kg [10]: ~30% | inhibition in vivo at 70 mg/kg [11]: ~30% | Activity [12]: Toxic | Activity [13]: Non-Toxic | Activity [14]: Toxic | Activity [15]: Non-Toxic | inhibition in vivo at 40 mg/kg [16]: ~20% | inhibition in vivo at 40 mg/kg [17]: ~60% | Activity [18]: Active | Activity [19]: Active | Activity [20]: Dose-Dependent Effect | fold change (FC) [21]: ~1.7 | fold change (FC) [22]: 1.4 | Activity [23]: 40% | Activity [24]: Active | IC50 [25]: 10.1 µM | IC50 [26]: 3.2 µM
